For test [1], the target named is T1, Melanocyte-stimulating hormone receptor (Homo sapiens, UniProt Q01726). Description: Maximum effect on human MC1R expressed in HEK293 cells assessed as intracellular cAMP accumulation at 0.0001 to 10 uM. Type of test: functional, cell-based. In outline:
(§1)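 Transfected HEK293 cells, grown in MEM with 10% FBS, seeded 48 h before assay (50,000 cells/well). Cells preincubated 1 min at 37 °C in Earle's balanced salt solution with IBMX, then exposed 3 min at 37 °C to peptide at 10−10 to 10−5 M. Reaction stopped with ice-cold Tris/EDTA and boiling for 7 min. cAMP in supernatant measured by [3H]cAMP/PKA competition against a standard curve. EC50 from nonlinear least-squares fit, two experiments in triplicate.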
Target sequence in this assay (Q01726 whole entry, looked up): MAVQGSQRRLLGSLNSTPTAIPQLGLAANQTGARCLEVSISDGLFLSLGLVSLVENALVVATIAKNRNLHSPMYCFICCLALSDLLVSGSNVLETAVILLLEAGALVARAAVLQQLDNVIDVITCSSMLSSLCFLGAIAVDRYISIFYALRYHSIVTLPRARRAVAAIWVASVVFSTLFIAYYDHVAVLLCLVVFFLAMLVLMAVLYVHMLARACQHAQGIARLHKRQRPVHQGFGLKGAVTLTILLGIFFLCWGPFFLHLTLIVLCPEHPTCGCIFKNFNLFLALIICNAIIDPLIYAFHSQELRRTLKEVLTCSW

For test [2], the target named is T2, Melanocortin receptor 3 (Homo sapiens, UniProt P41968). Description: Displacement of [125I]NDPalphaMSH from human MC3R expressed in HEK293 cells. Type of test: cell-based. Put shortly: (§2)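 Whole HEK293 cells stably expressing the receptor, seeded 48 h before assay (50,000 cells/well), washed with MEM/25 mM bicarbonate. Cells lysed with NaOH/Triton X-100 and counted by gamma counting. IC50 from nonlinear least-squares fit, two experiments in triplicate.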
T2 sequence (P41968 whole entry): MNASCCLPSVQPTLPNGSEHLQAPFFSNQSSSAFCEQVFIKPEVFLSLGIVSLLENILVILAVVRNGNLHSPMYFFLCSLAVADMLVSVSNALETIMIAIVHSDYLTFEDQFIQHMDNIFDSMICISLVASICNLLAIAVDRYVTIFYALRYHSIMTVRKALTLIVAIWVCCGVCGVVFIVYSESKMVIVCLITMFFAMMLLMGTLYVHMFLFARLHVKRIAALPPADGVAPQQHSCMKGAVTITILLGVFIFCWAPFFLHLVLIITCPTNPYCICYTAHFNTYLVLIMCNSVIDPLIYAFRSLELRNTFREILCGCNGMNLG

In test [3] the target is T3, Melanocortin receptor 4 (Homo sapiens, UniProt P32245). As to the kind of experiment: Displacement of [125I]NDPalphaMSH from human MC4R expressed in HEK293 cells. Type of test: cell-based. Put shortly: as §2
T3 sequence (P32245 whole entry): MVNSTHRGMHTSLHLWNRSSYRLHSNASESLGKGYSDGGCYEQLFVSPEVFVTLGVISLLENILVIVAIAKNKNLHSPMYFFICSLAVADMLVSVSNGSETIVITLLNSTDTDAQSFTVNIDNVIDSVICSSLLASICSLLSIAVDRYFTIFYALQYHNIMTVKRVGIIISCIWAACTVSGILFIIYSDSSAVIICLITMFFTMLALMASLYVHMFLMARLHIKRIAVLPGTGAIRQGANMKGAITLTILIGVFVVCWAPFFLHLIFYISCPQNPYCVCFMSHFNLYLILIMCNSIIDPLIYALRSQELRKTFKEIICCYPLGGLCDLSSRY
In test [4] the target is T2, Melanocortin receptor 3. Description: Effect on human MC3R expressed in HEK293 cells assessed as intracellular cAMP accumulation. The test is classed as functional, cell-based. In outline: as §1
The target of test [5] is T3, Melanocortin receptor 4. As to the kind of experiment: Effect on human MC4R expressed in HEK293 cells assessed as intracellular cAMP accumulation. The test is classed as functional, cell-based. In outline: as §1
Test [6] has as its target T1, Melanocyte-stimulating hormone receptor. Description: Displacement of [125I]NDPalphaMSH from human MC1R expressed in HEK293 cells. Type of test: cell-based. Put shortly: as §2
Target sequence in this assay (Q01726 whole entry): as the sequence (Q01726 whole entry, looked up) above
Test [7] addresses T4, Melanocortin receptor 5 (Homo sapiens, UniProt P33032). Description: Effect on human MC5R expressed in HEK293 cells assessed as intracellular cAMP accumulation. Type of test: functional, cell-based. Put shortly: as §1
Test [8] addresses T4, Melanocortin receptor 5. Description: Displacement of [125I]NDPalphaMSH from human MC5R expressed in HEK293 cells. Type of test: cell-based. Put shortly:
as §2

In test [9] the target is T1, Melanocyte-stimulating hormone receptor. As to the kind of experiment: Effect on human MC1R expressed in HEK293 cells assessed as intracellular cAMP accumulation. The test is classed as functional, cell-based. Put shortly: as §1
Target sequence in this assay (Q01726 whole entry): as the sequence (Q01726 whole entry, looked up) above
In test [10] the target is T3, Melanocortin receptor 4. Description: Maximum effect on human MC4R expressed in HEK293 cells assessed as intracellular cAMP accumulation at 0.0001 to 10 uM. Type of test: functional, cell-based. Put shortly:
as §1

The target in test [11] is T4, Melanocortin receptor 5. As to the kind of experiment: Maximum effect on human MC5R expressed in HEK293 cells assessed as intracellular cAMP accumulation at 0.0001 to 10 uM. Type of test: functional, cell-based. Put shortly: as §1
Test [12] concerns the target T2, Melanocortin receptor 3. As to the kind of experiment: Maximum effect on human MC3R expressed in HEK293 cells assessed as intracellular cAMP accumulation at 0.0001 to 10 uM. Type of test: functional, cell-based. Put shortly:
as §1

T4 sequence (P33032 whole entry): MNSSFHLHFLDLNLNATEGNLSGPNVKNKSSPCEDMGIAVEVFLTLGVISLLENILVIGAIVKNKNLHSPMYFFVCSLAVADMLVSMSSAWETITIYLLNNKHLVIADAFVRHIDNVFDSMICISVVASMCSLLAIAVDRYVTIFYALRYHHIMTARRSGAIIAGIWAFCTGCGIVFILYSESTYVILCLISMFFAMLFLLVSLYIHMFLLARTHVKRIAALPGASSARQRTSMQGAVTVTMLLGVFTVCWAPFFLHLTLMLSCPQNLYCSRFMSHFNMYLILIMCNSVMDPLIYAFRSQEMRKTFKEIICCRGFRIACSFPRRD

For the molecule `CCCC[C@H](N)C(=O)N[C@H]1CC(=O)NCCCC[C@@H](C(N)=O)NC(=O)[C@H](Cc2c[nH]c3ccccc23)NC(=O)[C@H](CCCNC(=N)N)NC(=O)[C@@H](Cc2ccc3ccccc3c2)NC(=O)[C@H](Cc2cnc[nH]2)NC1=O`, in test [1], the Activity turned out to be 100%.
On to `CCCC[C@H](NC(C)=O)C(=O)N[C@@H](CC(=O)O)C(=O)N[C@H]1Cc2ccccc2CN([C@H](Cc2ccccc2)C(=O)N[C@@H](CCCN=C(N)N)C(=O)N[C@@H](Cc2c[nH]c3ccccc23)C(=O)N[C@@H](CCCCN)C(N)=O)C1=O`, for which the half-maximal inhibitory concentration (IC50) (on Melanocortin receptor 3 [2] (hek293); at Melanocortin receptor 4 [3] (hek293); in test [6] (hek293); at Melanocortin receptor 5 [8] (hek293)) was greater than 10000 nM throughout. Further, the EC50 (on Melanocortin receptor 3 [4] (hek293); at Melanocortin receptor 4 [5] (hek293); at Melanocortin receptor 5 [7] (hek293); in [9] (hek293)) was greater than 10000 nM throughout.
On to `CCCC[C@H](N)C(=O)N[C@H]1CC(=O)NCCCC[C@@H](C(N)=O)NC(=O)[C@H](Cc2c[nH]c3ccccc23)NC(=O)[C@H](CCCNC(=N)N)NC(=O)[C@@H](Cc2ccc(Cl)cc2)N2Cc3ccccc3CC(NC1=O)C2=O` (stereo not given in full), for which the Activity at Melanocortin receptor 4 [10] was determined as 33%; on Melanocortin receptor 5 [11], 45%; at Melanocortin receptor 3 [12], 55%; in test [1] it was 60%.
On the same counts, the results for `CCCC[C@@H](NC(C)=O)C(=O)N[C@@H](CC(=O)O)C(=O)NC1Cc2ccccc2CN([C@@H](Cc2ccccc2)C(=O)N[C@@H](CCCNC(=N)N)C(=O)N[C@@H](Cc2c[nH]c3ccccc23)C(=O)N[C@@H](CCCCN)C(N)=O)C1=O` (stereo not given in full) are 0%, 0%, 0% and 0%.
For the molecule `CCCC[C@H](N)C(=O)N[C@H]1CC(=O)NCCCC[C@@H](C(N)=O)NC(=O)[C@H](Cc2c[nH]c3ccccc23)NC(=O)[C@H](CCCN=C(N)N)NC(=O)[C@@H](Cc2ccc(Cl)cc2)N2Cc3ccccc3CC(NC1=O)C2=O` (stereo not given in full), the 50% inhibitory concentration (IC50) is 29 nM at Melanocortin receptor 3 [2], 2000 nM at Melanocortin receptor 4 [3], greater than 1000 nM in test [6] and 123 nM at Melanocortin receptor 5 [8]. For the same molecule, the EC50 is greater than 1000 nM on Melanocortin receptor 3 [4], 3200 nM on Melanocortin receptor 4 [5], 180 nM on Melanocortin receptor 5 [7] and 900 nM in [9].

The record behind these values is ChEMBL document CHEMBL1147202, “Novel selective human melanocortin-3 receptor ligands: use of the 4-amino-1,2,4,5-tetrahydro-2-benzazepin-3-one (Aba) scaffold” (Bioorg Med Chem Lett, 2007).
